Screens from PubChem BioAssay.
Hck Nef HTS = inhibitors of human Hck kinase activated by Nef; Recombinant Hck-YEEI plus Nef, Z-Lyte FRET kinase assay; inhibition, % at 20 µM; 220,000 compounds, 0.68% hits; P08631;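 active = Hck-Nef kinase inhibition above about 50%, limit read from the data; inactive = inhibition below that limit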;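 also: 0% = DMSO with Hck plus Nef and 100% = Hck alone without Nef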
zVAD death inh = blocks zVAD induced death of L929 cells; viability rescue, % at 10 µM; L929 zVAD necroptosis rescue, ATP luminescence, 24 h; with zVAD 60 µM; 220,000 compounds, 0.38% hits;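 active = activation, scaled between plate controls, above about 75%, limit read from the data; inactive = activation under that limit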;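 also: 0% = zVAD with DMSO and 100% = DMSO alone without zVAD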
Autophagy mod = autophagy modulation, high-content screen; MEF GFP-LC3 puncta imaging; test concentration mostly 10 µM; calls only at 10 µM (by protocol); 190,000 compounds, 0.98% hits; AID 463193;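 active = percentage of spot-positive cells more than 3 SD above its plate mean, without a fluorescence outlier flag or 80% toxicity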;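 also: spot-positive cell cutoff set from DMSO-treated cells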
Mdm2 ligase inh = inhibitors of human Mdm2 E3 ubiquitin ligase; Q00987; cell-based MDM2 ubiquitination luciferase reporter, 2 h; 0 = plate control, 100 = twice control, blank-subtracted; signal enhancement, % at 5 µM; 210,000 compounds, 0.11% hits;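 active = signal enhancement of 30% or more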;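 also: luminescence tracks abundance of the self-degrading MDM2-luciferase fusion protein; higher signal means inhibition of MDM2 E3 ligase activity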
Target sequence (Q00987 whole entry, looked up, the tested form may be a part): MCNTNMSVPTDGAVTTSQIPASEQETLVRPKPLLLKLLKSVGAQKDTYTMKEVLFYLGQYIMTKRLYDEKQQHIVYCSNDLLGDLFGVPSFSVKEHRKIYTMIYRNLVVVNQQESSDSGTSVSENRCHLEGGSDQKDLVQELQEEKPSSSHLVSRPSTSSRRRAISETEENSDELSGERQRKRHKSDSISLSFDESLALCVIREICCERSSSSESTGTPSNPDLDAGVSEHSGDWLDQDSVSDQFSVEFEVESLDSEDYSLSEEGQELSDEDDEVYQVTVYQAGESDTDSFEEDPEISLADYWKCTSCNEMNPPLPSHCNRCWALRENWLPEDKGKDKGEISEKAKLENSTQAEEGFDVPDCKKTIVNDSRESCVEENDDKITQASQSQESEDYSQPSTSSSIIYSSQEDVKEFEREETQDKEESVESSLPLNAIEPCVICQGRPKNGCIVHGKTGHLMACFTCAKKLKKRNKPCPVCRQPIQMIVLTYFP
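system = mammalian cells stably expressing self-ubiquitinating, self-degrading MDM2 E3–luciferase fusion | quantity = 2000 cells per well seeded | incubation = 4 h cell settling then 2 h compound exposure, 37 °C | signal = SteadyLite luminescence, 15 min reagent step | benchmarks = plate control and blank wells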
Dynein cargo inh = blocks dynein driven cargo transport along microtubules; z-score, hits read low; 3617.4 mouse cells, GR-EGFP nuclear translocation imaging; test concentration mostly 20 µM; stimulated with dexamethasone, 1 µM; stronger effect = lower value; 220,000 compounds, 0.47% hits;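 active = plate z-score of nuclear minus cytoplasmic receptor signal below a set negative limit, without overly bright fluorescence or cell loss, cut at about -3.5 in these data, passing the limit was not always enough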;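 also: z-score of nuclear minus cytoplasmic ring GR-EGFP intensity difference per well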
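Medium: Induction medium lacking tetracycline, stripped serum | Probe or stimulus: 1.0 µM final dexamethasone stimulus | Schedule: 48 h induction, then 1 h compound, then 30 min agonist, 37 °C | Signal: Automated 10x imaging of fixed Hoechst-stained cells | Evaluation: Per-cell GR-EGFP intensity, nucleus versus surrounding cytoplasmic ring, well-averaged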
TNF death inh = blocks TNF-alpha induced death of Jurkat FADD-/- cells; activation (protection from cell death), % at 10 µM; Jurkat FADD-/- TNF necroptosis rescue, ATP luminescence, 24 h; 0 = TNF only, 100 = no-TNF cells; 220,000 compounds, 0.068% hits;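 active = activation, meaning protection from cell death, of at least 50% relative to plate controls; inactive = activation below 50%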;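 also: necroptosis triggered by 40 ng/mL TNF-alpha added together with compound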
An asterisk follows results filed as active; i = inactive; nt = no result given; + = active, no number. Compounds with a hit are over-represented: about 2.4% of the library has one in this group of screens.

SMILES	Hck Nef HTS	zVAD death inh	Autophagy mod	Mdm2 ligase inh	Dynein cargo inh	TNF death inh
O=C1NC(=Nc2ccccc2)S/C1=C\C=C\c1ccco1	7.2	0.6	i	-9.5	0.0679	-3.8
O=C(c1ccc(C(=O)N2CCCc3ccccc32)s1)N1CCCc2ccccc21	0.5	0.2	i	-5.1	-0.356	-2.5
Cn1cnnc1SCC(=O)Nc1nc(-c2ccc(F)cc2)cs1	20.4	0.8	i	11.6	0.191	0.9
Cn1c(=O)[nH]c(=O)c2c1nc(Br)n2CCCc1ccccc1	7.4	-0.4	i	30.2*	-1.33	-1.2
c1ccc(Cn2nnc3c(NCc4ccc5c(c4)OCO5)nc(C4CC4)nc32)cc1	10.0	1.0	+	-9.1	0.487	0.5
NC(=O)c1ccccc1	17.7	1.0	i	-62.6	1.72	0.5
COc1ccc(CN2CCC(CO)(CCOc3ccccc3)CC2)c(OC)c1C	12.3	0.0	i	-40.4	1.31	9.2
CC1=[N+](C)c2c(ccc3cccnc23)C1(C)C	-5.3	-0.7	i	-22.1	0.363	-5.4
CC(C)(C)C(=O)/C=c1\[nH]c(=O)/c(=C\c2ccc(F)cc2)s1	-2.1	2.0	i	-10.3	-0.0489	2.1
CCC(C)n1c(NC(=O)c2ccccc2)c(C#N)c2nc3ccccc3nc21 (configuration not stated)	11.6	0.1	+	nt	-0.744	-7.0
COc1ccc(-n2cc3c(-c4cccc(Br)c4)nnc(C)c3n2)cc1	0.0	-0.7	+	-14.9	-0.31	-2.7
COc1ccc(NC(=O)c2cccnc2Nc2ccc(OC)cc2)cc1	0.0	0.0	i	-8.8	0.0933	-1.2
COc1ccc(CCN(Cc2cccs2)S(=O)(=O)c2ccc(C(=O)O)cc2)cc1OC	16.7	23.6	i	-4.2	0.15	0.0
Cc1ccc([N+](=O)[O-])cc1S(=O)(=O)NCCc1c(C)[nH]c2c(C)cccc12	0.7	1.3	i	3.8	-0.456	3.7
COc1ccc2o/c(=N/NC(=S)Nc3ccccc3)c(C(N)=O)cc2c1	6.0	3.2	+	-11.8	-0.513	-0.6
Fc1ccc(C2=CSC3=NCCN23)cc1	18.5	-0.6	i	-5.2	-0.564	-0.8
N#CC(C(=O)Nc1ccccc1)=C1Nc2ccccc2N1	-2.0	3.9	i	-2.1	0.0919	1.9
O=C(c1cc(-c2ccc(Cl)cc2)on1)N1CCOCC1	-1.2	-0.3	i	-45.9	-0.768	-0.4
Cc1ccsc1C1C(C#N)=C(N)OC2=C1C(=O)CCC2 (configuration not stated)	22.9	3.7	+	-5.6	1.47	-3.1
O=C(c1ccccc1)c1c2c(cc3sc4ccccc4[n+]13)-c1cccc3cccc-2c13	1.4	-0.5	+	-18.1	1.28	-1.7
Cc1ccc(-c2nc(CN3CCCCC3)cc(CN3CCCCC3)c2O)cc1	20.2	28.2	i	19.8	-1.34	0.6
O=C(Cn1c(C(F)(F)F)nc2ccccc21)Oc1cccc(C(F)(F)F)c1	-0.8	0.9	i	-14.1	-4.2*	-1.3
Cc1ccc(NC(=O)/C(C#N)=C/c2ccc(C)s2)c(C)c1	-20.0	0.0	+	-6.2	-0.182	0.5
Cc1ccc(OCC(=O)N/N=C/c2cc([N+](=O)[O-])ccc2N2CCCCC2)cc1	4.5	0.3	+	-20.7	0.233	1.5
CN(CCC#N)C(=O)COC(=O)c1ccccc1C(=O)c1ccc(Cl)c([N+](=O)[O-])c1	26.7	61.2	i	-14.1	-1.96	8.0
SMILES	Hck Nef HTS	zVAD death inh	Autophagy mod	Mdm2 ligase inh	Dynein cargo inh	TNF death inh
O=C(CSc1nnc(-c2ccc(F)cc2)o1)N1CCN(C(=O)c2ccco2)CC1	0.7	2.5	i	-7.2	0.153	-3.8
CC(CN1C(C)CCCC1C)OC(=O)c1ccc(Cl)cc1Cl (configuration not stated)	-2.4	-0.6	+	-16.6	-0.0249	2.4
COc1ccc(OC)c(NC(=O)c2ccc3c(=O)n(CCc4ccccc4)c(=S)[nH]c3c2)c1	0.7	0.4	+	-41.4	-0.127	-3.7
O=C(N/N=C/c1sc(N2CCOCC2)nc1-c1ccccc1)c1ccccc1Cl	-2.5	1.0	i	-9.6	-0.666	3.6
O=C(O)CSc1cc(C(=O)c2cc(F)ccc2O)cn2c(=O)c3c(-c4ccccc4)csc3nc12	51.6*	-0.7	nt	-8.6	-0.271	-1.3
COC(=O)C1=CN(C(C)C)C=C(C(=O)OC)C1c1cc(Br)c(OC)c(OC)c1	61.0*	0.2	i	1.9	0.228	-3.2
COc1ccc2cc3cc(C(=O)NCCN4CCN(Cc5ccccc5)CC4)oc3nc2c1	-0.9	0.5	+	19.7	3.25	-6.1
CN1\C(=C/C=C/C=C/C=[N+](C)C)C(C)(C)c2ccccc21	36.9	-0.7	+	-23.1	0.417	-11.6
CCOc1ccc(Oc2ccc(-c3nnc(-c4ccccc4)o3)cc2[N+](=O)[O-])cc1	0.6	1.1	+	-40.3	0.0524	0.6
C=CCN1C(=O)C2(NNc3ccccc3O2)c2ccccc21 (configuration not stated)	0.7	-0.1	+	1.7	0.302	1.2
CCc1ccc2c(CN3CCN(S(=O)(=O)c4cccs4)CC3)cc(=O)oc2c1	2.4	1.3	i	-17.6	-0.745	0.3
COC(=O)c1c(N2C(=O)[C@H]3[C@@H](C2=O)[C@]2(C(=O)Nc4ccc(C)cc42)N2CCC[C@@H]32)sc(C)c1C	-14.0	0.4	i	-7.3	0.11	0.5
Cc1ccsc1/C=C(\C(=O)c1ccc(OC(C)C)cc1)c1nc2ccccc2o1	-9.5	nt	i	-9.2	-0.723	0.5
CCC1=Nc2cc(C(=O)NCCCOC)ccc2Sc2ccccc21	-1.5	-0.6	+	-3.6	0.229	-8.8
O=C(CN1CCCCC1)NC(=O)NCc1ccccc1	3.4	1.1	i	37.5*	-0.852	1.1
c1ccc(Oc2c3ccccc3nc3ccccc23)cc1	41.5	-1.2	nt	nt	-0.494	-16.2
O=C(Nc1ccccc1-c1ccccc1)C(=O)Nc1ccccc1-c1ccccc1	21.3	-0.4	nt	nt	0.442	0.1
CCN(CC)CCNc1ncnc2c1[nH]c1ccc(OC)cc12	3.2	3.4	i	-9.3	-0.205	7.8
COc1ccc(NC(=O)CCNS(=O)(=O)c2cccc3nsnc23)cc1	17.1	1.0	i	9.0	-0.0209	2.8
CN(C(=O)c1cccc(COc2ccc(Cl)cc2Cl)c1)c1ccccc1	0.8	nt	i	45.7*	1.96	-1.3
Cc1ccc(C(=O)N/C(=C/c2ccc(C(C)C)cc2)C(=O)NCCCN2CCOCC2)cc1	-3.5	0.3	nt	-6.9	-0.289	3.4
